# Activity calls are given as the source filed them. The calls are words filed in the database; no cut-off is given here.
# Key:
# [1] = target: T1, Toll-like receptor 8 (Homo sapiens, UniProt Q9NR97); test: Inhibition of human TLR8 expressed in HEK293 cells assessed as reduction in R848-induced NFkappaB production incubated for 16 hrs by quanti-blue SEAP assay; type: cell-based
# T1 sequence (Q9NR97 whole entry): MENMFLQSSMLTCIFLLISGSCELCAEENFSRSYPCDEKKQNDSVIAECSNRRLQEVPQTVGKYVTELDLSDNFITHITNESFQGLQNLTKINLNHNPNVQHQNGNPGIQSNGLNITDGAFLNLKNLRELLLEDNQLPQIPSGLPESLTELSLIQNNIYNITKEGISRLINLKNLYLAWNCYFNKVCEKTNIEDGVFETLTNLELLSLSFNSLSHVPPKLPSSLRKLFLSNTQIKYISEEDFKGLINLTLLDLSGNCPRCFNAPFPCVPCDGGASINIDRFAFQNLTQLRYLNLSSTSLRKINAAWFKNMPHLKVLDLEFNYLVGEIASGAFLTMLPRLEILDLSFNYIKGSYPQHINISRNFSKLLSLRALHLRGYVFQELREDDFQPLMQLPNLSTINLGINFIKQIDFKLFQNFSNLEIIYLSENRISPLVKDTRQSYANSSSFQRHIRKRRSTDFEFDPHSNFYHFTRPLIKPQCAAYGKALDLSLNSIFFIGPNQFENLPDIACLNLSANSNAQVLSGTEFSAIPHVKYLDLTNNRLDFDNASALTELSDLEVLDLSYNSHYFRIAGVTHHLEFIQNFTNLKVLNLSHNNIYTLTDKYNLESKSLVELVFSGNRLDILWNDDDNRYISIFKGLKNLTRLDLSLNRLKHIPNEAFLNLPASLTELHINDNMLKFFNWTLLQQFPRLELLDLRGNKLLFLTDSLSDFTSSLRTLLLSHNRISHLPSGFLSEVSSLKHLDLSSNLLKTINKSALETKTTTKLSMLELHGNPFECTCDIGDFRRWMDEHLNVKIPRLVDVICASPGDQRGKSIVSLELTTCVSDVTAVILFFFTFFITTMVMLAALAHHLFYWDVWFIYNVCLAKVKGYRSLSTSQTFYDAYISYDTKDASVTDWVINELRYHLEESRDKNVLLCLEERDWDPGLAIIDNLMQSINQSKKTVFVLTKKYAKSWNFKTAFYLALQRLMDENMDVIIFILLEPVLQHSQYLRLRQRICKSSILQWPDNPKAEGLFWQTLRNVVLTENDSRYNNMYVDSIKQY
# In short: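 HEK 293-Blue cells stably expressing hTLR7 or hTLR8 with an inducible SEAP reporter were incubated 16 h with compound under 1 µg/mL R848 stimulation. SEAP was read at 620 nm. Data were normalized to the R848 control, and IC50 was taken from concentration-response curves. […] Mean ± s.d., n = 3 independent experiments.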
# [2] = system: THP-1; test: Cytotoxicity against human THP1 cells transfected with human TLR7/8 assessed as reduction in cell viability at 0.5 to 20 uM incubated for 16 hrs by WST-1 assay; type: cell-based; details: thp-1, 16 h
# [3] = system: RAW264.7; test: Cytotoxicity against mouse RAW264.7 cells assessed as reduction in cell viability at 0.5 to 20 uM incubated for 16 hrs by WST-1 assay; type: cell-based; details: raw264.7, 16 h
# [4] = system: RAW264.7; test: Cytotoxicity against mouse RAW264.7 cells transfected with human TLR7/8 assessed as reduction in cell viability at 0.5 to 20 uM incubated for 16 hrs by WST-1 assay; type: cell-based; details: raw264.7, 16 h
# [5] = target: T2, Toll-like receptor 8 (Homo sapiens) (UniProt Q9NR97); test: Inhibition of human TLR8 expressed in HEK293 cells assessed as reduction in ssRNA-induced NFkappaB production at 5 uM incubated for 16 hrs by quanti-blue SEAP assay; type: cell-based
# T2 sequence (whole entry): T1 sequence (Q9NR97 whole entry)
# In short: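 HEK 293 hTLR8 SEAP reporter cells were stimulated with ssRNA (ssRNA-Lyo-40) and incubated with compound for 16 h. Data were normalized as (raw − untreated)/(ligand + solvent − untreated), with ligand + solvent set as 100%. Mean ± s.d., n = 3 independent experiments.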
# [6] = system: THP-1; test: Inhibition of IFN mediated immune response in human THP1 cells assessed as inhibition of 3p-hpRNA-induced RIG1 signalling pathway at 0.5 to 5 uM incubated for 16 hrs by luciferase assay; type: functional, cell-based
# In short: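 THP1-Dual monocytes carrying Lucia luciferase and SEAP reporters were stimulated with 3p-hpRNA (RIG-I agonist) or Y-form dsDNA G3-YSD (cGAS agonist), with or without compound. Secreted Lucia luciferase luminescence was measured as the type I IFN read-out. Mean ± s.d., n = 3 independent experiments.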
# [7] = target: T2, Toll-like receptor 8 (Homo sapiens); test: Inhibition of human TLR8 expressed in HEK293 cells assessed as reduction in TNFalpha-induced NFkappaB production incubated for 16 hrs by quanti-blue SEAP assay; type: cell-based
# In short: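 HEK 293 hTLR8 SEAP reporter cells were stimulated with recombinant hTNF-α and incubated with compound for 16 h. SEAP absorbance was read at 620 nm and compared with 50% DMSO-treated and untreated wells.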
# [8] = target: T2, Toll-like receptor 8 (Homo sapiens); test: Inhibition of human TLR8 expressed in HEK293 cells assessed as reduction in TNFalpha production incubated for 24 hrs by ELISA; type: cell-based
# [9] = target: T2, Toll-like receptor 8 (Homo sapiens); test: Inhibition of human TLR8 expressed in HEK293 cells assessed as reduction in IL1beta production incubated for 24 hrs by ELISA; type: cell-based
# [10] = system: HEK293; test: Cytotoxicity against human HEK293 cells transfected with human TLR8 assessed as reduction in cell viability at 0.5 to 20 uM incubated for 16 hrs by WST-1 assay; type: cell-based; details: hek293, 16 h
structure (smiles),measurement,setting,value
O=C(Nc1ccc(Oc2cc(C(F)(F)F)cc(C(F)(F)F)c2)cc1)c1c(F)cccc1Cl,IC50,[1],1640 nM
O=C(Nc1ccc(Oc2cncc(C(F)(F)F)c2)cc1)c1c(F)cccc1Cl,IC50,[1],2870 nM
same,Activity,[2],Non-Toxic
same,Activity,[3],Non-Toxic
same,Activity,[4],Non-Toxic
same,inhibition,[5],inactive
same,inhibition,[6],inactive
same,inhibition,[7],Active
same,inhibition,[8],Active
same,inhibition,[9],Active
same,Activity,[10],Non-Toxic
O=[N+]([O-])c1c(I)cccc1Oc1ccc(-c2nnco2)cc1,IC50,[1],300 nM
same,Activity,[2],Non-Toxic
same,Activity,[3],Non-Toxic
same,Activity,[4],Non-Toxic
same,inhibition,[5],Active
same,inhibition,[6],inactive
same,inhibition,[7],Active
same,inhibition,[8],Active
same,inhibition,[9],Active
same,Activity,[10],Non-Toxic
O=C(Nc1ccc(Oc2cc(C(F)(F)F)cc(C(F)(F)F)c2)cc1)c1c(F)cccc1I,IC50,[1],1040 nM
same,Activity,[2],Non-Toxic
same,Activity,[3],Non-Toxic
same,Activity,[4],Non-Toxic
same,inhibition,[5],inactive
same,inhibition,[6],inactive
same,inhibition,[7],Active
same,inhibition,[8],Active
same,inhibition,[9],Active
same,Activity,[10],Non-Toxic
